Assay outcomes: PubChem, several laboratories
VIM-2 inhibitor – VIM-2 metallo-beta-lactamase inhibitors, primary screen, biochemical, epi-absorbance readout, Pseudomonas aeruginosa enzyme | purified VIM-2, nitrocefin hydrolysis, epi-absorbance fluorescence | inhibition, % at 5.6 µM | 290,000 tested, 0.89% active;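 active = inhibition above the mean of all tested compounds plus 3 SD, cutoff set per screening run, cut at about 7.5% in these data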;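 note: red hydrolysis product quenches plate fluorescence so inhibitors raise well fluorescence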
dFosB act-1 – activators of delta FosB homodimer, primary screen, biochemical, fluorescence polarization, TAMRA-CDK5 oligo, single point; Protein FosB (Mus musculus), P13346; purified delta FosB; percent of positive-control signal above neutral wells; activation, % at 25 µM; 340,000 tested, 0.99% active; AID 493131, 2011;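 active = mean activation above about 17%, with every replicate also reaching it, limit read from the data, passing the limit was not always enough; inconclusive = only one of the two conditions met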
Target sequence (P13346 whole entry, looked up): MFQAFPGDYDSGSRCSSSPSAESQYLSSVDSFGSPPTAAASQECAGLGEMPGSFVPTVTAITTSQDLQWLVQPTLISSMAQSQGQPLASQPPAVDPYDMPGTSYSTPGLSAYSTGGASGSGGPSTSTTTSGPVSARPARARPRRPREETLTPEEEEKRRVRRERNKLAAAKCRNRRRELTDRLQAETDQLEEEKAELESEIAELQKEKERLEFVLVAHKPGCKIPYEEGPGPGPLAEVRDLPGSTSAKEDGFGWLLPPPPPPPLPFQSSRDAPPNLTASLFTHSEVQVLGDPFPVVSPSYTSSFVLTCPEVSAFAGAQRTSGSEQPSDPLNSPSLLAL
m5-HT2A agonist – mouse Htr2a agonists via beta-arrestin recruitment, primary screen, cell-based, luminescence. 5-hydroxytryptamine receptor 2A (Mus musculus), P35363. CHO-K1 mHTR2A beta-arrestin complementation; percent of 30 µM serotonin response. activation, % at 7.6 µM. 360,000 tested, 0.66% active;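 active = activation above a run cutoff, the mean activation of all tested compounds plus 3 SD, cut at about 14% in these data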
IMP-1 inhibitor – IMP-1 metallo-beta-lactamase inhibitors, primary screen, biochemical, epi-absorbance readout, Pseudomonas aeruginosa enzyme. metallo-beta-lactamase IMP-1 (Pseudomonas aeruginosa). purified IMP-1, nitrocefin hydrolysis, epi-absorbance fluorescence. inhibition, % at 5.6 µM. 290,000 tested, 0.45% active. AID 1556, 2009;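 active = inhibition above the mean plus 3 SD of all compounds in the same screening run, cut at about 4.5% in these data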
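system = purified recombinant IMP-1 beta-lactamase | amount = 0.2 nM IMP-1, as dispensed | medium = HEPES buffer pH 7.1 with ZnSO4 and Brij 35 | times = 25 °C, 15 min preincubation, 25 min reaction | detection = plate fluorescence quenching by hydrolysis product, ex 480/em 530 nm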
dFosB act-2 – activators of mouse delta FosB DNA binding, confirmation, biochemical, fluorescence polarization, TAMRA-CDK5 oligo, cherry-picked samples; shares compounds with dFosB act-1; purified delta FosB; normalised: neutral wells 0, positive control 100; activation, % at 24.9 µM; 2,400 tested, under 10 active;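 active = highest replicate activation at or above 34% and every replicate reaching that threshold; inconclusive = meets only one of the two criteria; inactive = meets neither criterion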;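 note: higher polarization means more probe DNA bound by delta FosB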
A number is an active result; - = inactive; ? = inconclusive; . = no result shown. Rows were chosen to be rich in hits. Some 2.5% of all compounds tested hit in one or more screens of this group.

SMILES | VIM-2 inhibitor | dFosB act-1 | m5-HT2A agonist | IMP-1 inhibitor | dFosB act-2
CC(C)NCC(O)c1ccc(O)c(O)c1 (stereo not drawn) | - | - | - | - | .
COc1ccc(NC(=O)COC(=O)CN2C(=O)C3CCCCC3C2=O)cc1 (stereo not drawn) | . | . | - | . | .
O=C(O)COc1ccc(/C=C/c2nc3ccc([N+](=O)[O-])cc3s2)cc1 | - | - | - | - | .
CCOC(=O)c1cc(=O)[nH]c2ccccc12 | - | - | - | - | .
CC(=O)Oc1ccc(C(=O)Nc2cccc(C(=O)c3cccc(NC(=O)c4ccc(OC(C)=O)cc4)c3)c2)cc1 | - | 56.7 | - | - | -
O=C(Nc1ccc(Oc2ccccc2)cc1)c1ccc(Cn2c(=O)[nH]c3ccsc3c2=O)cc1 | - | 62.3 | - | - | -
CCOc1ccc(C(=O)N/N=C/c2cc([N+](=O)[O-])cs2)cc1 | - | 21.2 | - | - | -
CC(=O)c1ccc(OCC(O)CN2CCN(CCN3C(=O)c4cccc5cccc(c45)C3=O)CC2)cc1 (stereo not drawn) | - | 37.6 | - | - | -
CC1CCN(CCCNC(=O)C2CCN(S(=O)(=O)N3CCCCC3)CC2)CC1 | - | - | - | - | .
NC(=O)c1nsc(C(=O)N(c2ccccc2F)C(C(=O)NCc2ccccc2)c2ccc(O)cc2)c1N (stereo not drawn) | - | 32.0 | - | - | -
COc1ccc(N(C(=O)c2snc(C(N)=O)c2N)C(C(=O)NC2CCCC2)c2ccc(F)cc2)c(OC)c1 (stereo not drawn) | - | 32 | - | - | -
CCOc1ccc(N(CC(=O)NC2CCCCC2)C(=O)CCC(=O)Nc2nccs2)cc1 | - | - | - | - | .
Cc1cccc(C(=O)Nc2ccc(C(=O)/C=C/c3cccnc3)cc2)c1 | - | - | - | - | .
CSc1ccc(S(=O)(=O)NCC(=O)OCCOc2ccccc2)cc1[N+](=O)[O-] | . | 27.5 | - | . | -
CCC(C)c1ccc(S(=O)(=O)N2CCN(S(=O)(=O)c3ccc(NC(C)=O)cc3)CC2)cc1 (stereo not drawn) | - | 80.5 | - | - | -
COc1ccccc1-c1oc2ccccc2c1C#CC1(N)CCCCC1 | . | 24 | - | . | -
Cc1noc(C)c1CSCC(=O)N(C)CC(=O)Nc1ccc(Cl)cc1 | - | - | - | - | .
CCOC(=O)c1ccc(S(=O)(=O)NNC(=O)COc2ccc(C)cc2)cc1 | - | 60.6 | - | - | -
CCOc1ccc(-n2cc(C(=O)Nc3cccc(C)n3)c3cc(OC)c(OC)cc3c2=O)cc1 | - | - | - | - | .
Cc1ccc(N(CC(=O)Nc2ccc3c(c2)OCCO3)S(=O)(=O)c2c(C)noc2C)cc1 | - | - | - | - | .
COc1ccc(C(=O)NCCCN2CCOCC2)cc1OC | - | - | - | - | .
Cc1ccc(NC(=O)c2cc(-c3ccc4c(c3)OCO4)on2)cc1 | - | 18 | - | - | -
O=C(COC(=O)/C=C/c1cccc(Br)c1)NCc1cccs1 | . | 46 | - | . | -
Cc1nn(Cc2ccc(Cl)cc2)c(C)c1NC(=O)c1cc(-c2ccc3c(c2)OCO3)on1 | - | 58 | - | - | -
O=C(CN1C(=O)COc2ccc(Cl)cc21)Nc1nccs1 | . | 19.6 | - | . | -
SMILES | VIM-2 inhibitor | dFosB act-1 | m5-HT2A agonist | IMP-1 inhibitor | dFosB act-2
Cn1c(=O)[nH]c(=O)c2c1nc(N1CCOCC1)n2CCSc1ncccn1 | - | . | . | - | .
CCNC(=O)C1(C)CCCN(Cc2ccc(Oc3ccccc3)cc2)C1 (stereo not drawn) | . | . | - | . | .
CN1CCN(S(=O)(=O)c2cccc(C#N)c2)C(c2ccccc2)C1 (stereo not drawn) | . | - | - | . | .
Cc1c(C(=O)Nc2ccc(F)cc2)cn2c(nc3ccccc32)c1C#N | - | 33.5 | - | - | -
CCCOc1ccc(-c2csc3ncn(Cc4ccc(C(=O)O)cc4)c(=O)c23)cc1 | - | 24 | - | - | -
COc1cc(CCCN2C(N)=NC[C@@H]2Cc2ccc(O)cc2)cc(OC)c1OC | . | - | - | . | .
CN1CCN(C2OC(=O)c3ccccc32)CC1 (stereo not drawn) | - | - | - | - | .
CC(Sc1nc2c(c(=O)[nH]1)CCCC2)C(=O)Nc1ccccc1C#N (stereo not drawn) | - | - | - | - | .
CCCn1c(N)c(C(=O)CSc2n[nH]c(-c3ccc(C)cc3)n2)c(=O)[nH]c1=O | . | 28 | - | . | -
